The whole screen tested about 310,000 compounds, of which about 1,400 (0.45%) were called active.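 Rule for the calls: active = calcium response B-score plate-corrected fluorescence ratio at least 3 library SD, with starting fluorescence B-score inside 5 SD; inactive = the rest.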 The sample as a whole holds a higher share of actives than the screen did.
Target: Mas-related G-protein coupled receptor member X1 (Homo sapiens) (UniProt Q96LB2)
Experiment: MrgX1 activation via calcium signaling – HEK293 cells, Fluo-4 calcium flux, primary screen (AID 588627);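 for B-score: B-score of the peak-minus-trough calcium fluorescence change over baseline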
Conditions: Fluo-4 calcium fluorescence, agonist mode, at 10 µM; hits give high values
Procedure, shortened: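 System – MrgX1-expressing HEK293 cells · Incubation – cells plated overnight, dye loaded 0.5 h 37 °C, 0.5 h room temperature · Technique – kinetic Fluo-4 NW fluorescence of intracellular calcium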

Chain of Mas-related G-protein coupled receptor member X1 (Homo sapiens) (Q96LB2 whole entry, looked up): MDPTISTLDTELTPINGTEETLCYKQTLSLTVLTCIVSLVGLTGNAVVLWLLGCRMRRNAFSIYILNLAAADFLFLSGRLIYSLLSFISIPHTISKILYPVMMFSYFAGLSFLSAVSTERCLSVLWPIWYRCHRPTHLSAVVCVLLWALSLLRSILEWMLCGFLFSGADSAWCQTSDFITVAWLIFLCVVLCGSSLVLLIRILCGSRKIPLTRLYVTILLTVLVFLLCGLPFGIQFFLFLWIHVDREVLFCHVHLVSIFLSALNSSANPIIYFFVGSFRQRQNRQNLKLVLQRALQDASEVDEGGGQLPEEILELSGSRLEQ

Row | SMILES | B-score
1 | O=C(COC(=O)c1cccc(Cl)c1)Nc1ccc2[nH]c(=O)[nH]c2c1 | inactive
2 | COC(=O)c1ccc(C2C3=C(Nc4nnnn42)c2ccccc2OC3)cc1 (stereo unspecified) | 27.7 (active)
3 | Cc1c2cnn(CC(=O)NCCCN3CC(C)CC(C)C3)c(=O)c2c(C)n1Cc1ccc(Cl)cc1 (stereo unspecified) | inactive
4 | COc1ccc(NC2CC(=O)N(C)C2=O)cc1 (stereo unspecified) | inactive
5 | Cc1ccc2c(c1)C1CN(C)CCC1N2S(=O)(=O)c1ccc(Oc2ccc([N+](=O)[O-])cc2)cc1 (stereo unspecified) | inactive
6 | CC1(C(=O)O)CCC(C(=O)Nc2ccc(Cl)c(Cl)c2)C1(C)C (stereo unspecified) | 30.1 (active)
7 | CC(C)OC(=O)CN1C(=O)C(=O)c2ccccc21 | inactive
8 | CCCCN1C(=O)/C(=C2/C=CC=CN2C)SC1=S | inactive
9 | CC(=O)c1c(O)cc2n(c1=O)-c1ccc(Cl)cc1C2(C)C | inactive
10 | O=C(CCN1CCc2ccccc2C(O)(c2ccccc2)C1)c1ccc2c(c1)OCCO2 (stereo unspecified) | 29.6 (active)
11 | COc1cccc(COC(=O)C2CCN(S(=O)(=O)c3ccc(Cl)cc3)CC2)c1OC | inactive
12 | COc1ccc(-c2nc(CN3CCN(c4ncccn4)CC3)c(C)o2)cc1C | inactive
13 | CN1CCN(/N=C/c2ccc(-c3ccc([N+](=O)[O-])cc3)o2)CC1 | 31.5 (active)
14 | O=C(CSc1nnc(-c2c[nH]c3ccccc23)n1-c1ccc(F)cc1)NCc1ccco1 | inactive
15 | Cc1cc(OCCOc2cccc3cccnc23)c(C)cc1Cl | inactive
16 | N#Cc1cc([N+](=O)[O-])ccc1NCC1CCCO1 (stereo unspecified) | inactive
17 | Cc1n[nH]c(=O)c2c1nnn2Cc1ccc(F)cc1 | inactive
18 | CN(CCc1ccccn1)C(=O)c1ccc(OC2CCN(CCc3ccccc3)CC2)cc1 | inactive
19 | CC(C)N(c1ccccc1)c1ncnc(NCCC(=O)O)c1[N+](=O)[O-] | inactive
20 | CCN(CC)S(=O)(=O)c1ccc(N2CCCC2)c(NS(=O)(=O)c2cccs2)c1 | inactive
21 | CN(C)Cc1c(C#N)c2ccccc2n1C | inactive
22 | COc1ccc(C2c3ccc(O)cc3Oc3ncn(CCCO)c(=N)c32)cc1OC (stereo unspecified) | inactive

Row | SMILES | B-score
23 | O=C1Nc2cc(C(=O)N3CCN(c4ccc(F)cc4)CC3)ccc2NC1CSCc1cccc(F)c1 (stereo unspecified) | 28.7 (active)
24 | COc1ccc(S(=O)(=O)N2CCN(c3ncnc4c(-c5ccccc5)nsc34)CC2)cc1 | inactive
25 | O=C(N/N=C/c1cc(Cl)cc([N+](=O)[O-])c1O)C(O)(c1ccccc1)c1ccccc1 | 36.2 (active)
26 | Cc1cc(C(=O)CCl)c(C)n1CC1COc2ccccc2O1 (stereo unspecified) | inactive
27 | CCOc1ccc(C(c2c(C)[nH][nH]c2=O)c2c(C)[nH][nH]c2=O)cc1OCC | inactive
28 | CC(C)Oc1ccc(CCC(=O)NNC(=S)NCc2ccccc2)cc1 | inactive
29 | Cc1cccc(N(C)C(=O)CN2C(=O)COc3ccc(S(=O)(=O)N4CCCCCC4)cc32)c1 | 46.3 (active)
30 | CN(C)/N=C/c1cc(Cl)cc([N+](=O)[O-])c1O | inactive
31 | CN(C)c1ccnc2sc(C(=O)c3ccccc3)c(N)c12 | inactive
32 | C#CCOCCOCCOCCNc1nc(N2CCN(C(=O)CCCCCCCCCCNC(=O)Cn3cc(CCCCCN)nn3)CC2)nc(N2CCN(C(=O)CCCCCCCCCCNC(=O)[C@H](CO)n3cc(CCCSC)nn3)CC2)n1 | inactive
33 | CC(C)(C)NC(=O)CN(C(=O)c1csnn1)c1ccccc1-c1ccccc1 | inactive
34 | CCS(=O)(=O)c1cc([N+](=O)[O-])c(Sc2ccccc2N)s1 | inactive
35 | CCCCCC(=O)NC(=S)NNC(=O)c1ccc([N+](=O)[O-])cc1 | inactive
36 | COC(=O)c1cn(CC(=O)NCc2cccs2)c2ccccc12 | inactive
37 | OCCN(Cc1ccccc1)Cc1ccc(Cl)cc1 | inactive
38 | O=C(Cn1ccc2cc(S(=O)(=O)N3CCCC3)ccc21)NCc1ccccc1 | inactive
39 | Cc1ccc(OCC(=O)NC(C)c2ccccc2)cc1C (stereo unspecified) | inactive
40 | CN(c1ccccc1)c1ccc(/C=c2\s/c(=C(/C#N)C(=O)C(C)(C)C)n(Cc3ccco3)c2=O)cc1 | 193 (active)
41 | COc1ccc(C)cc1N(CC(=O)N1CCCC1)S(=O)(=O)c1ccccc1 | inactive
42 | COc1ccccc1NC(=O)C1=C(C)Nc2nnnn2C1c1cccc(Br)c1 (stereo unspecified) | inactive
43 | O=C(NNC(=S)NCc1ccco1)C(c1ccccc1)c1ccccc1 | inactive
44 | CN(C)/C(=N\OC(=O)c1ccccc1)c1nonc1N | inactive

Row | SMILES | B-score
45 | CC(=O)Nc1nc2c(s1)C(=O)NCC(C)(C)C2 | inactive
46 | CCOC(=O)c1[nH]c2ccc(C)cc2c1N=C(C)N(C)C | 44.7 (active)
47 | COC1=C/C(=C/c2c(N)n3nc(CC(=O)N4CCOCC4)sc3nc2=O)C=CC1=O | 34.8 (active)
48 | CCCOc1ccc(C2c3c(oc4cc(C)c(C)cc4c3=O)C(=O)N2CCCN2CCOCC2)cc1 (stereo unspecified) | inactive
49 | CC(=O)OC(C)C[N+](C)(C)C (stereo unspecified) | 119 (active)
50 | Cc1ccc(-c2ccc(/C=N/NC(=O)CN3CCOCC3)o2)cc1[N+](=O)[O-] | inactive
51 | C/C(=C\c1ccco1)C1Nc2cccc3cccc(c23)N1 | inactive
52 | CN(C)c1ccc(/C=C2\NC(=S)N(Cc3ccccc3)C2=O)cc1 | 49.1 (active)
53 | C=CCC1=C/C(=C\c2c(N)n3nc(CC(=O)N4CCOCC4)sc3nc2=O)C=C(OC)C1=O | inactive
54 | COc1ccc(OC)c(C(=O)c2ccc(C(=O)O)cc2)c1 | inactive
55 | O=C(NC1CCCCC1)c1ccc(-c2ccc(Cl)cc2)o1 | inactive
56 | COC1(C2=NCCN2)COc2ccccc2O1 (stereo unspecified) | inactive
57 | CCCc1nc(N2CCN(C)CC2)c2sc(=S)n(-c3ccccc3)c2n1 | inactive
58 | O=C(CC(O)(C(F)(F)F)C(F)(F)F)Nc1ccc(Cl)c(Cl)c1 | 38.4 (active)
59 | O=C(COC(=O)CNS(=O)(=O)c1ccccc1)NC12CC3CC(CC(C3)C1)C2 | inactive
60 | COCCNC(=O)C(c1ccc(O)cc1)N(C(=O)CCC(=O)Nc1nccs1)c1ccc(C)cc1 (stereo unspecified) | inactive
61 | CC(C)C(=O)Nc1cccc(NC(=S)NC(=O)C(c2ccccc2)c2ccccc2)c1 | inactive
62 | Cc1nnsc1C(=O)N/N=C/c1ccccc1Cl | inactive
63 | COc1cc(/C=C2/C(=O)NN(c3ccc(F)cc3)C2=O)cc([N+](=O)[O-])c1O | inactive
64 | COc1cc(/C=C2/SC(=S)N(Cc3ccccc3)C2=O)cc(OC)c1O | inactive
65 | CS(=O)(=O)N1CCc2cc(C(=O)Nc3ccccc3Br)ccc21 | inactive
66 | COc1ccc(C(=O)NC(=S)NNC(=O)c2c(-c3ccccc3)noc2C)cc1 | 123 (active)

Reference: PubChem BioAssay AID588627 (Johns Hopkins Ion Channel Center, 2011)
